The source made the active and inactive calls. The calls are words filed in the database; no cut-off is given here.
Columns and labels:
Prostaglandin E synthase [1] = target: T1, Prostaglandin E synthase (Homo sapiens, UniProt O14684); experiment: Inhibition of mPGES1 in human HeLa cells assessed as reduction in TNF-alpha induced PGE2 production preincubated for 2 hrs followed by TNF-alpha addition for 24 hrs by ELISA; type: cell-based
T1 sequence (O14684 whole entry): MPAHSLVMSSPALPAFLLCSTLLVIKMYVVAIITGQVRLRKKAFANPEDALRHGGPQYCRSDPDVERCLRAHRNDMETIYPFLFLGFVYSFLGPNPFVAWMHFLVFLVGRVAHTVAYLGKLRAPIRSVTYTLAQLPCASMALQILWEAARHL
Summary of the method: (§1)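 Read-out was PGE2 released into the HeLa culture supernatant, measured with an ELISA kit.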

[2] = Cytotoxicity against human HeLa cells assessed as cell proliferation at 50 uM after 24 hrs by MTT assay; type: toxicity, cell-based; details: read-out: Activity
[3] = Antioxidant activity assessed as DPPH radical scavenging activity at 50 uM after 30 mins; type: functional
[4] = target: T2, Polyunsaturated fatty acid 5-lipoxygenase (Homo sapiens) (UniProt P09917); experiment: Inhibition of human recombinant 5-LOX expressed in Escherichia coli BL21 assessed as decrease in 5-HPETE production at 50 uM preincubated with enzyme followed by arachidonic acid substrate addition by UV-vis spectrophotometry
T2 sequence (whole entry): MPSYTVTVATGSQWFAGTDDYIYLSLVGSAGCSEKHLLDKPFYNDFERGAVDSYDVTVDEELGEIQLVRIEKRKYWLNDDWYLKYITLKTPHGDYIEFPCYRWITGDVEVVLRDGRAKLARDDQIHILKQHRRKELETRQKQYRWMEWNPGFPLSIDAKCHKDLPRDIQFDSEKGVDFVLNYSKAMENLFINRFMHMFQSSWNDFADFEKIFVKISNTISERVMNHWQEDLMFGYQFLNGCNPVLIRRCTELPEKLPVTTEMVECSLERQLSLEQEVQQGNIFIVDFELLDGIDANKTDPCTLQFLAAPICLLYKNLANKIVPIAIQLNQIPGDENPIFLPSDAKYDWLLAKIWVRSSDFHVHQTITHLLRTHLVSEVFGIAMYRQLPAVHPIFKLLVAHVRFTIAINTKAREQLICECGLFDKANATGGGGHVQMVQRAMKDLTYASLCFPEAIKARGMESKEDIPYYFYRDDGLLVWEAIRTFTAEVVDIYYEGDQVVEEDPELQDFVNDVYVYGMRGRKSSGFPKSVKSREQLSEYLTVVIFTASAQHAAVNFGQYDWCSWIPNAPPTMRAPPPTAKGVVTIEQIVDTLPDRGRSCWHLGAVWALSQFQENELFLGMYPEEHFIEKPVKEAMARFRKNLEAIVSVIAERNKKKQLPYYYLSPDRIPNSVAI

[5] = target: T3, Prostaglandin E synthase (Homo sapiens) (UniProt O14684); experiment: Inhibition of mPGES1 in human HeLa cells assessed as reduction in TNF-alpha induced PGE2 production at 50 uM preincubated for 2 hrs followed by TNF-alpha addition for 24 hrs by ELISA; type: cell-based; summary of the method: as §1
T3 sequence (whole entry): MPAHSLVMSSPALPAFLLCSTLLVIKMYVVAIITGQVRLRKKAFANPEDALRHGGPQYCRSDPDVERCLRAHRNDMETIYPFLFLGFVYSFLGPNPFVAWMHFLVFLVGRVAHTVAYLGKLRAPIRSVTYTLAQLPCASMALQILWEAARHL

[6] = target: T4, Polyunsaturated fatty acid 5-lipoxygenase (Homo sapiens, UniProt P09917); experiment: Inhibition of human recombinant 5-LOX expressed in Escherichia coli BL21 assessed as decrease in 5-HPETE production preincubated with enzyme followed by arachidonic acid substrate addition by UV-vis spectrophotometry
T4 sequence (P09917 whole entry): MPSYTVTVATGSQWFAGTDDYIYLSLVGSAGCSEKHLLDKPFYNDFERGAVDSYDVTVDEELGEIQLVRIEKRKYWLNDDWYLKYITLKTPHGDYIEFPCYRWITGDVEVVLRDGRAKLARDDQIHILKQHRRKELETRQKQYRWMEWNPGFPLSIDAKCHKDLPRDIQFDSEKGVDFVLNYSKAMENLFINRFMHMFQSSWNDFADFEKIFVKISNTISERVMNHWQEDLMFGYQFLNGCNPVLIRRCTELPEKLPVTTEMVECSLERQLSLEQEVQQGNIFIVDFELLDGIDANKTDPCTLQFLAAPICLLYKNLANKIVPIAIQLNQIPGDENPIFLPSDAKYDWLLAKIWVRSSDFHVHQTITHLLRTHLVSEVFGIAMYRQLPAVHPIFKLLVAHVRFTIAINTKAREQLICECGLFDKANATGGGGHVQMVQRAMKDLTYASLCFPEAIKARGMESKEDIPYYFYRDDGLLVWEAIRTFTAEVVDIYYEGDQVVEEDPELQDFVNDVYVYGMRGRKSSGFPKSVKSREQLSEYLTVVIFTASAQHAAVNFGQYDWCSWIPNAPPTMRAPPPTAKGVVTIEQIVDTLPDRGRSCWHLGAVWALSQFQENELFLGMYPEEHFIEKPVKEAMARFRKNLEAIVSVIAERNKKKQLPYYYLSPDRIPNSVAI

[7] = target: T2, Polyunsaturated fatty acid 5-lipoxygenase (Homo sapiens); details: 10 uM
[8] = target: T3, Prostaglandin E synthase (Homo sapiens); experiment: Inhibition of mPGES1 in human HeLa cells assessed as reduction in TNF-alpha induced PGE2 production at 5 uM preincubated for 2 hrs followed by TNF-alpha addition for 24 hrs by ELISA; type: cell-based; summary of the method: as §1
Prostaglandin E synthase [9] = target: T1, Prostaglandin E synthase; experiment: Inhibition of mPGES1 in human A549 cells assessed as reduction in PGE2 production; type: cell-based
HeLa [10] = experiment: Inhibition of COX-2 mRNA expression in human HeLa cells at 5 uM by RT-PCR method; type: functional, cell-based
Summary of the method: (§2)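 Real-time PCR on treated HeLa cells. mRNA levels were normalized to untreated cells and to β-actin, and significance was assessed by 2-way ANOVA.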

HeLa [11] = experiment: Inhibition of mPGES1 mRNA expression in human HeLa cells at 5 uM by RT-PCR method; type: functional, cell-based; summary of the method: as §2
[12] = target: T5, Prostaglandin E synthase/G/H synthase 2 (Homo sapiens) (UniProt P35354+O14684); experiment: Inhibition of COX-2/mPGES1 in human HeLa cells assessed as reduction in TNF-alpha induced PGE2 production at 5 uM preincubated for 15 mins followed by arachidonic acid addition for 15 mins by ELISA; type: cell-based
Summary of the method: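 HeLa cells primed with TNF at 50 ng/ml to induce mPGES1, then exposed to compound for 15 min, then challenged with exogenous arachidonic acid for a further 15 min. PGE2 released into the culture supernatant was quantified by ELISA.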

[13] = target: Prostaglandin G/H synthase 1 (Homo sapiens, UniProt P23219); experiment: Inhibition of COX-1 (unknown origin)
[14] = target: T5, Prostaglandin E synthase/G/H synthase 2 (Homo sapiens); experiment: Inhibition of COX-2/mPGES1 in human HeLa cells assessed as reduction in TNF-alpha induced PGE2 production at 5 uM after 15 mins followed by ELISA; type: cell-based
Summary of the method: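 TNF-treated HeLa cells were exposed to compound for 15 min without added arachidonic acid. PGE2 released into the culture supernatant was measured by ELISA.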

[15] = substrate: COc1cc(-c2cc3cccc(O)c3c(=O)o2)cc(OC)c1OC; details: Homo sapiens; 10 uM
[16] = substrate: O=c1oc(-c2ccc(O)c(O)c2)cc2ccccc12; details: Homo sapiens; 50 uM
[17] = substrate: COc1cc(-c2cc3cccc(O)c3c(=O)o2)cc(OC)c1OC; details: Homo sapiens; 30 uM
[18] = substrate: O=c1oc(-c2ccc(O)c(O)c2)cc2ccccc12; details: Homo sapiens; 50 uM; remark: listed apart in the source
[19] = substrate: O=c1oc(-c2ccc(O)c(O)c2)cc2ccccc12; details: Homo sapiens; 10 uM
[20] = substrate: O=c1oc(-c2ccc(O)c(O)c2)cc2ccccc12; details: Homo sapiens; 10 uM; remark: listed apart in the source
[21] = substrate: COc1cc(-c2cc3cccc(O)c3c(=O)o2)cc(OC)c1OC; details: Homo sapiens; 10 uM; remark: listed apart in the source
[22] = substrate: COc1cc(-c2cc3cccc(O)c3c(=O)o2)cc(OC)c1OC; details: Homo sapiens; 30 uM; remark: listed apart in the source

T5 sequence (P35354 whole entry, looked up, one chain of several): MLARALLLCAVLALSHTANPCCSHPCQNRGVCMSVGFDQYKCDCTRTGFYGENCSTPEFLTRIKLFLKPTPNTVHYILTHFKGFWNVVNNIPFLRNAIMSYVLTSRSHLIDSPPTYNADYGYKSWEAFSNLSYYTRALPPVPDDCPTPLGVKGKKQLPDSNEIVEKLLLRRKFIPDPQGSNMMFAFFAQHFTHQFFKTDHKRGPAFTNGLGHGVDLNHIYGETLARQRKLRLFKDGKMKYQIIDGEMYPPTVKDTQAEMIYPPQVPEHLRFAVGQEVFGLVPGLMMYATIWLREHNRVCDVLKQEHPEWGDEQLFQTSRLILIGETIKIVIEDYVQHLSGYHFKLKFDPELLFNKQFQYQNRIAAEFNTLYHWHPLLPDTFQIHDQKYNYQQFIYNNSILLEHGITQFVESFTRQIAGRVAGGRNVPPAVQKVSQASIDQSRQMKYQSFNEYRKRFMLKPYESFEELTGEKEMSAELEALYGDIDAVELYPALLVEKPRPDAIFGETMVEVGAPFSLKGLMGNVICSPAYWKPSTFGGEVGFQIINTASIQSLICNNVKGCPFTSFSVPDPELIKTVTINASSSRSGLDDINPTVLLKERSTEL
Prostaglandin G/H synthase 1, sequence (P23219 whole entry): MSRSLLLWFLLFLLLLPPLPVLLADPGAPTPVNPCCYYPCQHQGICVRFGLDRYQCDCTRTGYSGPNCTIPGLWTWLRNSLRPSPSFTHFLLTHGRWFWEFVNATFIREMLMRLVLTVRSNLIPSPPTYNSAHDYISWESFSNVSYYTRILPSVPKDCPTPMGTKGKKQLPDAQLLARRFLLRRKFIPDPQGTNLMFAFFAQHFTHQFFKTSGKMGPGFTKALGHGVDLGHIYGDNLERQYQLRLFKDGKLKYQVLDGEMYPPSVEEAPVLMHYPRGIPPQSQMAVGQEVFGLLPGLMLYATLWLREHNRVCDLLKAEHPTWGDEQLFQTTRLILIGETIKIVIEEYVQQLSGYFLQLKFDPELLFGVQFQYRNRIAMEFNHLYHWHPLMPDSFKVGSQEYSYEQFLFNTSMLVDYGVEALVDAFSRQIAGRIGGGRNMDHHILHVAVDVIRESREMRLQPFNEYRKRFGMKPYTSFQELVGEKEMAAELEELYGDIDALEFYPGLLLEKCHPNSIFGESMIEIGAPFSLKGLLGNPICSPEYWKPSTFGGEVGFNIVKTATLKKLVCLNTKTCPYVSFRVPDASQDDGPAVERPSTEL

| Molecule | inhibition [4] [%] | inhibition [5] [%] | IC50 [6] [µM] | viability at 24 h, 50 µM [2] [%] | Activity [3] [%] | other results |
| --- | --- | --- | --- | --- | --- | --- |
| O=C1O[C@H]([C@@H](O)CO)C(O)=C1O |  |  |  |  | 82.2 |  |
| COc1cc(-c2cc3cccc(O)c3c(=O)o2)cc(OC)c1OC | 80 to 80.3 | 68 | 12.4 | 80.2 | 12 to 12.4 | inhibition [7]: Active |
| CC1(C)Cc2c(-c3ccccc3)c(-c3ccc(Cl)cc3)c(CC(=O)O)n2C1 [LICOFELONE] | 71 |  | 0.5 | 85 |  | inhibition [8]: 48%; EC50 (Prostaglandin E synthase [9]): 0.1 µM; inhibition (HeLa [10]): Active; inhibition (HeLa [11]): Active; inhibition [12]: 54.7%; IC50 [13]: 0.8 µM; inhibition [14]: 81% |
| Polyunsaturated fatty acid 5-lipoxygenase (Homo sapiens), P09917 (protein) MPSYTVTVATGSQWFAGTDDYIYLSLVGSAGCSEKHLLDKPFYNDFERGAVDSYDVTVDEELGEIQLVRIEKRKYWLNDDWYLKYITLKTPHGDYIEFPCYRWITGDVEVVLRDGRAKLARDDQIHILKQHRRKELETRQKQYRWMEWNPGFPLSIDAKCHKDLPRDIQFDSEKGVDFVLNYSKAMENLFINRFMHMFQSSWNDFADFEKIFVKISNTISERVMNHWQEDLMFGYQFLNGCNPVLIRRCTELPEKLPVTTEMVECSLERQLSLEQEVQQGNIFIVDFELLDGIDANKTDPCTLQFLAAPICLLYKNLANKIVPIAIQLNQIPGDENPIFLPSDAKYDWLLAKIWVRSSDFHVHQTITHLLRTHLVSEVFGIAMYRQLPAVHPIFKLLVAHVRFTIAINTKAREQLICECGLFDKANATGGGGHVQMVQRAMKDLTYASLCFPEAIKARGMESKEDIPYYFYRDDGLLVWEAIRTFTAEVVDIYYEGDQVVEEDPELQDFVNDVYVYGMRGRKSSGFPKSVKSREQLSEYLTVVIFTASAQHAAVNFGQYDWCSWIPNAPPTMRAPPPTAKGVVTIEQIVDTLPDRGRSCWHLGAVWALSQFQENELFLGMYPEEHFIEKPVKEAMARFRKNLEAIVSVIAERNKKKQLPYYYLSPDRIPNSVAI |  |  |  |  |  | Vmax [15]: 0.83 nmol/min; Vmax [16]: 0.64 nmol/min; Vmax [17]: 0.93 nmol/min; Km [18]: 1.17 µM; Vmax [19]: 0.93 nmol/min; Km [20]: 1.38 µM; Km [21]: 1.2 µM; Km [22]: 1.45 µM |

Second part, led by results:

| inhibition [4] [%] | inhibition [5] [%] | IC50 [6] [µM] | Molecule | viability at 24 h, 50 µM [2] [%] | Activity [3] [%] | other results |
| --- | --- | --- | --- | --- | --- | --- |
| 72 | 73 | 20.9 | COc1cc(-c2cc3ccccc3c(=O)o2)cc(OC)c1OC | 75.7 | 15.8 | IC50 (Prostaglandin E synthase [1]): 9.3 µM |
| 49.2 | 54 |  | COc1cc(O)c2c(=O)oc(-c3ccccc3)cc2c1 | 78.1 | 16.6 |  |
| 50 | 75 |  | O=c1oc(-c2ccccc2)cc2ccccc12 | 76.7 | 14 | IC50 (Prostaglandin E synthase [1]): 9.5 µM |
| 34.1 | 65 |  | O=c1oc(-c2ccc(O)cc2)cc2ccccc12 | 81.4 | 17 |  |
| 35.6 | 75 |  | COc1cc(-c2cc3cccc(O)c3c(=O)o2)ccc1O | 79.8 | 36.2 |  |

— ChEMBL document CHEMBL3872230, “Inhibition of the enzymes in the leukotriene and prostaglandin pathways in inflammation by 3-aryl isocoumarins” (Eur J Med Chem, 2016)
